Measurements reported in ChEMBL document CHEMBL1135645, “Synthesis and evaluation of analogues of 5'-([(Z)-4-amino-2-butenyl]methylamino)-5'-deoxyadenosine as inhibitors of tumor cell growth, trypanosomal growth, and HIV-1 infectivity” (J Med Chem, 2002).

What was measured:
HT-29 [1] = assay: In vitro Anti Neoplastic Activity in Human Colon adenocarcinoma HT-29 Cell lines; format: functional, cell-based
Outline: (§1)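 SRB growth assay. Cell lines were grown as monolayers in RPMI-1640 with 5% FCS, 5% NuSerum IV, 20 mM HEPES and 2 mM glutamine, and seeded at 400–1200 cells/well. They attached for 15–18 h before drug. Ten concentrations over 5 logs were tested, with final DMSO ≤0.25%. Exposure was 72 h at 37 °C. Cells were TCA-fixed, stained with sulforhodamine B and read at OD 570 nm. IC50 is 50% growth inhibition.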

L1210 [2] = assay: In vitro inhibition of AdoMetDC derived from L1210 Murine Leukemia Cells at a dose of 100 uM; format: functional; conditions: Mus musculus
A549 [3] = assay: In vitro Anti Neoplastic Activity against Human non small cell lung carcinoma A549 Cell lines; format: functional, cell-based; outline: as §1
MCF7 [4] = assay: In vitro Anti Neoplastic Activity against Human Breast adenocarcinoma MCF-7 Cell lines; format: functional, cell-based; outline: as §1
L1210 [5] = assay: In vitro Anti Neoplastic Activity against L1210 murine leukemia Cell lines; format: functional, cell-based; conditions: Mus musculus; outline: as §1
[6] = tested on: Trypanosoma brucei brucei; assay: In vitro anti trypanosomal activity against Trypanosomal 110 (EATRO)strain; format: functional, organism-based
A121 [7] = assay: In vitro Anti Neoplastic Activity against Human ovarian carcinoma A121 Cell lines; format: functional, cell-based; outline: as §1
[8] = tested on: Trypanosoma brucei rhodesiense; assay: In vitro anti trypanosomal activity against Trypanosomal 243 (KETRI)strain; format: functional, organism-based
MCF7 [9] = assay: In vitro Anti Neoplastic Activity against Adriamycin resistant Human Breast adenocarcinoma MCF7-Adr Cell lines; format: functional, cell-based; outline: as §1
[10] = tested on: Trypanosoma brucei rhodesiense; assay: In vitro anti trypanosomal activity against Trypanosomal 243 As 10e-3 (KETRI)strain; format: functional, organism-based
[11] = tested on: Trypanosoma brucei rhodesiense; assay: In vitro anti trypanosomal activity against Trypanosomal 269 (KETRI)strain; format: functional, organism-based
[12] = tested on: Trypanosoma brucei rhodesiense; assay: Mean survival days against T.b. rhodesiense KETRI 243 tested in mice after intra peritoneal administration at 50 mg/kg for 7 days.
A121 [13] = assay: In vitro anti Neoplastic Activity against Human ovarian carcinoma A121 Cell lines;Value ranges from (1-30); format: functional, cell-based; outline: as §1
[14] = tested on: Trypanosoma brucei brucei; assay: Mean survival days against T.b. peritoneal administration at 10 mg/kg for 3 days.; format: functional
[15] = tested on: Trypanosoma brucei brucei; assay: Mean survival days against T.b. brucei LAB 110 EATRO tested in mice administration at 100 mg/kg for 7 days.; format: functional
Outline: (§2)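 Female Swiss-Webster mice (20 g) were infected with 2.5×10^5 trypanosomes from a rat infection. Compounds were dissolved in water and given at the stated daily dose by 7 day miniosmotic pumps implanted aseptically. There were 5 mice per group. Viability was checked daily and tail-vein blood smears weekly. The value is mean survival in days. Mice were scored cured if they survived >30 days beyond untreated controls with no parasitemia.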

[16] = tested on: Trypanosoma brucei rhodesiense; assay: Mean survival days against T.b. rhodesiense KETRI 243 tested in mice after intra peritoneal administration at 25 mg/kg for 7 days.; format: functional
A549 [17] = assay: In vitro anti Neoplastic Activity against Human non small cell lung carcinoma A549 Cell lines;Value ranges from (3-10).; format: functional, cell-based; outline: as §1
Mus musculus [18] = organism: Mus musculus; assay: Number of mice cured to that of 5 treated with the compound for 7 days
[19] = tested on: Trypanosoma brucei brucei; assay: Mean survival days against T.b. peritoneal administration at 25 mg/kg for 3 days.; format: functional
Mus musculus [20] = assay: Number of mice cured to that of 5 treated with the compound at 25 mg/kg for 7 days; format: functional
[21] = tested on: Trypanosoma brucei brucei; assay: Mean survival days against T.b. brucei LAB 110 EATRO tested in mice administration at 50 mg/kg for 7 days.; format: functional; outline: as §2
Mus musculus [22] = assay: Number of mice cured to that of 5 treated with the compound at 25 mg/kg for 3 days; format: functional
HT-29 [23] = assay: In vitro anti Neoplastic Activity in Human Colon adenocarcinoma HT-29 Cell lines;Value ranges from (3-30).; format: functional, cell-based; outline: as §1
Mus musculus [24] = assay: Number of mice cured to that of 5 treated with the compound at 50 mg/kg for 7 days; format: functional
[25] = Differential selectivity as the ratio of TC50 value to that of EC50 value.; format: functional
Outline: (§3)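 Syncytial plaque assay: log-phase CEM-SS cells were PBS-washed and plated at 50 000 per well in serum-free RPMI-1640 on poly-L-lysine-coated wells (30 min, 37 °C). They were inoculated with HIV-1 (60–90 PFU) for 120 min, then overlaid with compound in growth medium (2-fold dilutions, 0.00015–20 μM). A second overlay followed on day 3, with 5 days total. EC50 is 50% inhibition of plaque formation. TC50 is morphological change in noninfected CEM-SS cells.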

Mus musculus [26] = assay: Nnumber of mice cured to that of 5 treated with the compound at 50 mg/kg for 3 days; format: functional
[27] = tested on: Trypanosoma brucei brucei; assay: Mean survival days against T.b. brucei LAB 110 EATRO tested in mice administration at 25 mg/kg for 7 days.; format: functional; outline: as §2
Mus musculus [28] = assay: Number of mice cured to that of 5 treated with the compound at 10 mg/kg for 3 days; format: functional
MCF7 [29] = assay: In vitro anti Neoplastic Activity against Adriamycin resistant Human Breast adenocarcinoma MCF7-Adr Cell lines; format: functional, cell-based; outline: as §1
CCRF-CEM = assay: Concentration that causes morphological changes in noninfected CEM-SS cells; format: functional; conditions: Homo sapiens, read-out: TC50 (the source's name)
[30] = tested on: Trypanosoma brucei rhodesiense; assay: Mean survival days against T.b. rhodesiense KETRI 243 tested in mice after intra peritoneal administration at 50 mg/kg for 7 days.; format: functional
[31] = tested on: Human immunodeficiency virus 1; assay: In Vitro Anti-HIV activity in CEM cells; format: functional, organism-based; conditions: Human immunodeficiency virus 1, CCRF-CEM; outline: as §3
MCF7 [32] = assay: In vitro anti Neoplastic Activity against Human Breast adenocarcinoma MCF-7 Cell lines; format: functional, cell-based; outline: as §1
[33] = tested on: Trypanosoma brucei brucei; assay: Mean survival days against T.b. peritoneal administration at 50 mg/kg for 3 days.; format: functional
Mus musculus [34] = assay: Number of mice cured to that of 5 treated with the compound at 100 mg/kg for 7 days; format: functional
L1210 [35] = assay: In vitro inhibition of AdoMetDC derived from L1210 Murine Leukemia Cells.; format: functional; conditions: Mus musculus, read-out: ID50 (the source's name)
Mus musculus [36] = assay: Ratio of number of mice cured to that of total treated with the compound at 100 mg/kg for 7 days; format: functional
A121 [37] = assay: In vitro Antineoplastic Activity against Human ovarian carcinoma A121 Cell lines; format: functional, cell-based
Mus musculus [38] = assay: Ratio of number of mice cured to that of total treated with the compound at 50 mg/kg for 3 days; format: functional
Mus musculus [39] = assay: Ratio of number of mice cured to that of total treated with the compound at 25 mg/kg for 3 days; format: functional
[40] = tested on: Human immunodeficiency virus 1; assay: In Vitro Anti-HIV activity of the compound; format: functional; conditions: read-out: ED50 (the source's name)
Mus musculus [41] = assay: Ratio of number of mice cured to that of total treated with the compound at 10 mg/kg for 3 days; format: functional
MCF7 [42] = assay: In vitro Neoplastic Anti Activity against Human Breast adenocarcinoma MCF-7 Cell lines; format: functional, cell-based
Mus musculus [43] = assay: Ratio of number of mice cured to that of total treated with the compound at 50 mg/kg for 7 days; format: functional
A549 [44] = assay: In vitro Antineoplastic Activity against Human non small cell lung carcinoma A549 Cell lines; format: functional, cell-based
[45] = tested on: Trypanosoma brucei brucei; assay: In vitro antitrypanosomal activity against Trypanosomal 110 (EATRO)strain; format: functional, organism-based
[46] = tested on: Trypanosoma brucei rhodesiense; assay: Mean survival days against T.b. rhodesiense KETRI 243 tested in mice after intra peritoneal administration at 100 mg/kg for 7 days.; format: functional
[47] = tested on: Trypanosoma brucei rhodesiense; assay: In vitro antitrypanosomal activity against Trypanosomal 243 (KETRI)strain; format: functional, organism-based
MCF7 [48] = assay: In vitro Antineoplastic Activity against Adriamycin resistant Human Breast adenocarcinoma MCF7-Adr Cell lines; format: functional, cell-based
[49] = tested on: Trypanosoma brucei rhodesiense; assay: In vitro antitrypanosomal activity against Trypanosomal 243 As 10e-3 (KETRI)strain; format: functional, organism-based
Mus musculus [50] = assay: Ratio of number of mice cured to that of total treated with the compound at 25 mg/kg for 7 days; format: functional
HT-29 [51] = assay: In vitro Neoplastic Anti Activity in Human Colon adenocarcinoma HT-29 Cell lines; format: functional, cell-based
[52] = tested on: Trypanosoma brucei rhodesiense; assay: In vitro antitrypanosomal activity against Trypanosomal 269 (KETRI)strain; format: functional, organism-based

Compound	IC50 (HT-29 [1]) [µM]	IC50 (A549 [3]) [µM]	IC50 (MCF7 [4]) [µM]	IC50 [6] [µM]	IC50 (A121 [7]) [µM]	IC50 [8] [µM]	IC50 (MCF7 [9]) [µM]	IC50 [10] [µM]	IC50 [11] [µM]	IC50 (L1210 [5]) [µM]	MSD [14] [days]	MSD [16] [days]	MSD [19] [days]	CC50 (CCRF-CEM) [µM]	MSD [30] [days]	MSD [33] [days]	IC50 (L1210 [35]) [µM]	also measured
CC(=O)OC1C(CN(C)C/C=C\CN)OC(n2cnc3c(N)ncnc32)C1OC(C)=O (centres undefined)	–	–	–	0.014	–	0.014	–	0.054	0.02	20	17	18	33	12	21.2	>34	0.82	MSD [12]: 21.2 days; IC50 (A121 [13]): 30 µM; MSD [15]: 26 days; IC50 (A549 [17]): 10 µM; No. cured (Mus musculus [18]): 0; No. cured (Mus musculus [20]): 0; No. of cures (Mus musculus [20]): 5; MSD [21]: >34 days; No. of cures (Mus musculus [22]): 4; IC50 (HT-29 [23]): 30 µM; No. cured (Mus musculus [24]): 0; No. of cures (Mus musculus [24]): 5; Ratio [25]: 240; No. of cures (Mus musculus [26]): 5; MSD [27]: >34 days; No. of cures (Mus musculus [28]): 4; IC50 (MCF7 [29]): > 100 µM; EC50 [31]: 0.05 µM; IC50 (MCF7 [32]): 51 µM; No. of cures (Mus musculus [34]): 4
CN(C/C=C\CN)C[C@H]1O[C@@H](n2cnc3c(N)nc(N)nc32)[C@H](O)[C@@H]1O	–	–	–	4.5	–	3.8	–	2	19	–	–	–	–	–	–	–	–	–
CN(C/C=C\CN)C[C@H]1O[C@@H](n2cnc3c(N)ncnc32)[C@H](O)[C@@H]1O	–	–	–	–	–	–	–	–	–	–	12	31	>34	< 6.25	31.3	>34	0.078	No. cured/total (Mus musculus [36]): 4; IC50 (A121 [37]): > 100 µM; No. cured/total (Mus musculus [38]): 5; No. cured/total (Mus musculus [39]): 5; EC50 [40]: 0.93 µM; Selectivity [25]: 6.7; No. cured/total (Mus musculus [41]): 4; IC50 (MCF7 [42]): > 100 µM; No. cured/total (Mus musculus [43]): 2; IC50 (A549 [44]): 3 µM; IC50 [45]: 0.1 µM; MSD [46]: 32 days; IC50 [47]: 0.04 µM; IC50 (MCF7 [48]): 200 µM; IC50 [49]: 0.1 µM; No. cured/total (Mus musculus [50]): 2; IC50 (HT-29 [51]): > 100 µM; IC50 [52]: 0.22 µM

Continued, in another order:

IC50 (HT-29 [1]) [µM]	IC50 (A549 [3]) [µM]	IC50 (MCF7 [4]) [µM]	IC50 [6] [µM]	IC50 (A121 [7]) [µM]	IC50 [8] [µM]	IC50 (MCF7 [9]) [µM]	IC50 [10] [µM]	IC50 [11] [µM]	Compound	IC50 (L1210 [5]) [µM]	MSD [14] [days]	MSD [16] [days]	MSD [19] [days]	CC50 (CCRF-CEM) [µM]	MSD [30] [days]	MSD [33] [days]	IC50 (L1210 [35]) [µM]	also measured
112	> 100	63	16	41	15	78	–	–	CN(C/C=C\CN)CC(CO)OC(CO)n1cnc2c(N)ncnc21 (centres undefined)	> 600	–	–	–	–	–	–	–	inhibition at 100 µM (L1210 [2]): 27%
> 100	> 100	> 100	1.8	> 100	4.6	> 100	2.9	3.8	CC(=O)OCC(CN(C)C/C=C\CN)OC(COC(C)=O)n1cnc2c(N)ncnc21 (centres undefined)	–	–	–	–	–	–	–	–	–
